Our source for the Activity and IC50 values is ChEMBL document CHEMBL3227936, “Actions of two dopamine derivatives at adreno- and cholinoceptors” (J Med Chem, 1979).

Structures are written as SMILES. Active and inactive are the calls of the source. The rule behind the calls is not given here. Where only a bound is given, the exact number is not on record here.

The species named for data set [1] is Cavia porcellus. The data set can be described thus: Agonist activity at muscarinic acetylcholine receptor in guinea pig ileum smooth muscle assessed as contraction in presence of atropine. It is filed as tissue-based. Summed up: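 Guinea pig ileum was kept in Tyrode solution at 32 °C and aerated. Isotonic contractions were recorded, and concentration–effect curves were repeated after atropine 1×10^-8 M. Points are means of at least four experiments.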

For data set [2], the species on record is Cavia porcellus. The data set can be described thus: Agonist activity at muscarinic acetylcholine receptor in guinea pig ileum smooth muscle assessed as contraction measured after compound washout. The class given is tissue-based. Summed up:
(§1)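 Guinea pig ileum segments were kept in Tyrode solution at 32 °C and bubbled with air. Isotonic contractions to cholinergic agonists were recorded, and log concentration–effect curves were built. Points are means of at least four experiments.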

The species named for data set [3] is Cavia porcellus. As to the kind of experiment: Agonist activity at muscarinic acetylcholine receptor in guinea pig ileum smooth muscle assessed as contraction. The class given is tissue-based. In short, it runs like this: as §1
Data set [4] is filed under the species Gallus gallus. The data set can be described thus: Agonist activity at cholinergic receptor isolated from chicken biventer cervicis nerve muscle assessed as >10 ug/ml.
The next data set deals with T1, Acetylcholinesterase (Gallus gallus, UniProt P36196).
T1 sequence (P36196 whole entry): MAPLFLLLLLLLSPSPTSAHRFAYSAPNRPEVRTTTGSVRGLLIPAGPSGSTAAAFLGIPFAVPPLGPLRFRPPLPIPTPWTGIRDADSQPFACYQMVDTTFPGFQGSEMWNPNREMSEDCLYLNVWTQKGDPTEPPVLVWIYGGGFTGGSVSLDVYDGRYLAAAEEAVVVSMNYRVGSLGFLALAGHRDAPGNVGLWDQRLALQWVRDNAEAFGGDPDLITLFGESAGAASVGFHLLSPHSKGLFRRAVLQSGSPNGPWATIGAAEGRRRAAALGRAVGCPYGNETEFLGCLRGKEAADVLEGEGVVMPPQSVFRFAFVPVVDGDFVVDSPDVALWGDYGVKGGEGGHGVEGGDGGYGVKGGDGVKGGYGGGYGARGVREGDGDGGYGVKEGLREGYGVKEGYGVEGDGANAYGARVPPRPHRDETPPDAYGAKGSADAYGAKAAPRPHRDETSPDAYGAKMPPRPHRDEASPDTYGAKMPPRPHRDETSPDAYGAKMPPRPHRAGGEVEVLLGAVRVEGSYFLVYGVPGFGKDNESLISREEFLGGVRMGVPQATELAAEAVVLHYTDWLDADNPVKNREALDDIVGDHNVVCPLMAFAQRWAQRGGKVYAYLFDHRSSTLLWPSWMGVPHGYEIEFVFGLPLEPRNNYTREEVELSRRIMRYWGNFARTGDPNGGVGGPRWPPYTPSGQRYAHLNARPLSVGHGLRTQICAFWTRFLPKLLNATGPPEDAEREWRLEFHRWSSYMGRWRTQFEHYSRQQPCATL
As to the kind of experiment: Inhibition of acetylcholine esterase in chicken biventer cervicis muscle assessed as rate of acetylcholine hydrolysis by Ellman's method. Set-up: species or system Muscle tissue. The note with it: read-out: I50. Summed up:
(§2)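 Chick biventer cervicis muscle homogenates were assayed for cholinesterase with acetylthiocholine as substrate by Ellman's colorimetric method as modified by Gandiha et al. Absorbance change was read at 412 nm. Hydrolysis rates (µmol min^-1 g^-1) were compared with and without drug.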

The target in data set [5] is T2, Acetylcholinesterase (Gallus gallus) (UniProt P36196).
T2 sequence (whole entry): T1 sequence (P36196 whole entry)
The data set can be described thus: Inhibition of acetylcholine esterase in chicken biventer cervicis muscle assessed as rate of acetylcholine hydrolysis at 37 uM by Ellman's method. The note with it: Muscle tissue. Summed up:
as §2

Data set [6] is filed under the species Gallus gallus. As to the kind of experiment: (§3) Agonist activity at cholinergic receptor in chicken biventer cervicis nerve muscle assessed as twitch augmentation accompanied with contracture at 1 to 10 ug/ml.
The subject of data set [7] is Felis catus. As to the kind of experiment: Reduction of mean blood pressure in atropinized-cat at 0.2 to 3 mg/kg, iv in presence of phentolamine. It is filed as functional, organism-based. In short, it runs like this:
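In atropinized cats (atropine 1 mg/kg) under chloralose–pentobarbitone anesthesia, drugs in acid saline pH 4.5 were given iv. Mean blood pressure responses were recorded with phentolamine 2 mg/kg.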

Data set [8] deals with Felis catus. As to the kind of experiment: Reduction of mean blood pressure in cat at 0.2 to 3 mg/kg, iv in presence of atropine. The class given is functional, organism-based. In short, it runs like this: (§4)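 Cats were anesthetized with α-chloralose 80 mg/kg plus pentobarbitone 6 mg/kg ip and vagotomized. Drugs were given iv in acid saline pH 4.5. Heart rate and blood pressure responses were recorded before and after atropine 1 mg/kg.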

Data set [9] concerns Felis catus. The data set can be described thus: Reduction of mean blood pressure in cat at 0.2 to 3 mg/kg, iv. The class given is functional, organism-based. In short, it runs like this: (§5)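 Adult cats of either sex were anesthetized with α-chloralose 80 mg/kg plus sodium pentobarbitone 6 mg/kg ip, and nearly all were bilaterally vagotomized. Drugs were given iv via a femoral or brachial vein in acid-0.9% saline (pH 4.5). The sciatic nerve was stimulated to evoke soleus contractions, with maximal twitches at 0.1 Hz. Responses were recorded continuously.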

Data set [10] is filed under the species Gallus gallus. The data set can be described thus: Agonist activity at cholinergic receptor in chicken biventer cervicis nerve muscle assessed as twitch blockade at 1 to 10 ug/ml.
For data set [11], the species on record is Gallus gallus. The data set is described as §3. This is another data set of the same source.
Data set [12] is filed under the species Gallus gallus. The data set can be described thus: Agonist activity at cholinergic receptor isolated from chicken biventer cervicis nerve muscle assessed as >10 ug/ml measured after compound washout.
The species entered for data set [13] is Cavia porcellus. As to the kind of experiment: Agonist activity at muscarinic acetylcholine receptor in guinea pig ileum smooth muscle assessed as contraction in presence of hexamethonium. It is filed as tissue-based. In short, it runs like this:
as §1

The subject of data set [14] is Felis catus. As to the kind of experiment: Induction of fasiculated twitches in skeletal muscle of electrically stimulated cat at 0.2 to 3 mg/kg, iv relative to control. On the set-up: dose 0.2-3 mg/kg, route intravenous. The conditions noted are these: in vivo. The class given is organism-based, Muscle tissue. In short, it runs like this:
as §5

For data set [15], the species on record is Gallus gallus. As to the kind of experiment: Agonist activity at cholinergic receptor in chicken biventer cervicis nerve muscle assessed as blockade of twitch response at 10 to 200 ug/ml in presence of tetanus.
The species named for data set [16] is Gallus gallus. As to the kind of experiment: Agonist activity at cholinergic receptor in chicken biventer cervicis nerve muscle assessed as blockade of twitch response at 10 to 200 ug/ml in presence of caffeine.
Data set [17] has as its system Felis catus. As to the kind of experiment: Reduction of fused incomplete tetanic contraction in soleus muscle of electrically stimulated cat at 0.2 to 3 mg/kg, iv in presence of antagonist propranalol. The class given is functional, organism-based. In short, it runs like this:
(§6)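 In chloralose–pentobarbitone anesthetized cats, the sciatic nerve was stimulated to evoke soleus contractions. Drugs were given iv in acid saline pH 4.5, and responses were recorded after propranolol 0.4 mg/kg.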

The subject of data set [18] is Felis catus. The data set can be described thus: Reduction of twitch tension in soleus muscle of electrically stimulated cat at 0.2 to 3 mg/kg, iv in presence of antagonist propranolol. It is filed as functional, organism-based. In short, it runs like this:
as §6

The species entered for data set [19] is Gallus gallus. The data set can be described thus: Agonist activity at cholinergic receptor in chicken biventer cervicis nerve muscle assessed as blockade of twitch response at 10 to 200 ug/ml in presence of choline.
The subject of data set [20] is Felis catus. The data set can be described thus: Reduction of twitch tension in soleus muscle of electrically stimulated cat at 0.2 to 3 mg/kg, iv. It is filed as functional, organism-based. In short, it runs like this:
as §5

The subject of data set [21] is Felis catus. As to the kind of experiment: Reduction of heart rate in cat at 0.2 to 3 mg/kg, iv. It is filed as functional, organism-based. Summed up: as §5
Data set [22] deals with Felis catus. The data set can be described thus: Reduction of heart rate in cat at 0.2 to 3 mg/kg, iv in presence of atropine. It is filed as functional, organism-based. In short, it runs like this:
as §4

The species named for data set [23] is Gallus gallus. As to the kind of experiment: Agonist activity at cholinergic receptor in chicken biventer cervicis nerve muscle assessed as blockade of twitch accompanied with contracture at 10 to 200 ug/ml.
Data set [24] deals with Felis catus. As to the kind of experiment: Reduction of fused incomplete tetanic contraction in soleus muscle of electrically stimulated cat at 0.2 to 3 mg/kg, iv. The class given is functional, organism-based. In short, it runs like this: as §5
For data set [25], the species on record is Gallus gallus. As to the kind of experiment: Agonist activity at cholinergic receptor in chicken biventer cervicis nerve muscle assessed as blockade of twitch response at 10 to 200 ug/ml in presence of physostigmine.
Data set [26] concerns the target T2, Acetylcholinesterase (Gallus gallus). The data set can be described thus: Inhibition of acetylcholine esterase in chicken biventer cervicis muscle assessed as rate of acetylcholine hydrolysis at 1.3 X 10^-3 M by Ellman's method. The note with it: Muscle tissue. In short, it runs like this:
as §2

For `C[N+](C)(C)CCOC(N)=O`, the outcome in the data set listed under Cavia porcellus [1] and in the data set filed under Cavia porcellus [2] was inactive. The outcome in the data set listed under Cavia porcellus [3] and in the data set filed under Gallus gallus [4] was Active.

`CNC(=O)Oc1ccc2c(c1)[C@]1(C)CCN(C)[C@@H]1N2C` [PHYSOSTIGMINE]: the IC50 at Acetylcholinesterase is 0.02 µM.

Turning to `Br.CC1(C)NCCc2cc(O)c(O)cc21`, at Acetylcholinesterase, the IC50 worked out at 37 µM. In addition, the Activity was 3.55 µmol/min/g in data set [5], “Dose-dependent effect” in the data set on Felis catus [9] and “<= 100%” with Felis catus [14]. For the same compound, the result in the data set filed under Gallus gallus [6], in the data set filed under Cavia porcellus [3], in the data set filed under Gallus gallus [11], in the data set listed under Cavia porcellus [13] and in the data set filed under Gallus gallus [4] was Active. In addition, the outcome in the data set with Felis catus [7], in the data set listed under Cavia porcellus [1], in the data set with Felis catus [8], in the data set filed under Cavia porcellus [2], in the data set listed under Gallus gallus [10] and in the data set filed under Gallus gallus [12] was inactive.

Turning to `CC1NCCc2cc(O)c(O)cc21` (stereo unspecified), the result in the data set listed under Gallus gallus [15], in the data set listed under Gallus gallus [16], in the data set filed under Gallus gallus [19], in the data set with Felis catus [20], in the data set with Felis catus [21] and in the data set filed under Gallus gallus [23] was Active. Moreover, the result in the data set on Felis catus [24] and in the data set listed under Gallus gallus [25] was Active. Besides, the result in the data set on Felis catus [17], in the data set on Felis catus [18], in the data set with Felis catus [7], in the data set with Felis catus [8], in the data set on Felis catus [22] and in the data set filed under Cavia porcellus [3] was inactive. Also, the Activity entry in the data set on Felis catus [9] was “Dose-dependent effect”; in [26], 7.48 µmol/min/g.
